Source: PMC6606825 (Journal of Ginseng Research, 2018)

Assay: Pharmacokinetics of CK and its metabolite 20
Assay type: in vivo, healthy Chinese volunteers
Conditions: mean (SD)
In short: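 Healthy adults given one oral tablet dose fasting (overnight, or 10 h in a crossover food-effect arm); 30 subjects from the 100/200/400 mg groups were pooled with 24 from 200 mg fasting periods. Plasma was stored at −70°C, extracted with MTBE plus internal standards and assayed by LC-MS/MS. Cmax was observed and AUClast calculated by linear trapezoid, each divided by dose. The metabolite/parent ratio was also calculated. Genotyping used Sequenom MassARRAY, and log-transformed values were compared by one-way ANOVA.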

[1] = ABCG2 rs3114018 AA (first line)
[2] = ABCG2 rs3114018 AA (third line)

CC(C)=CCC[C@](C)(O)[C@H]1CC[C@]2(C)[C@@H]1[C@H](O)C[C@@H]1[C@@]3(C)CC[C@H](O)C(C)(C)[C@@H]3CC[C@]12C [20(S)-PPD, 20(S)-protopanaxadiol]
Ratio 20(S)-PPD/CK Cmax/D (ABCG2 rs2725248 CC): 0.74 (0.83) % | 20(S)-PPD AUClast/D [1]: 0.91 (0.71) | 20(S)-PPD Cmax/D [1]: 0.03 (0.02) | Ratio 20(S)-PPD/CK AUClast/D [1]: 4.78 (4.26) % | Ratio 20(S)-PPD/CK Cmax/D [1]: 0.96 (0.87) % | 20(S)-PPD AUClast/D [2]: 0.88 (0.92) | 20(S)-PPD Cmax/D [2]: 0.03 (0.03) | Ratio 20(S)-PPD/CK AUClast/D [2]: 5.73 (8.96) % | Ratio 20(S)-PPD/CK Cmax/D [2]: 1.25 (1.73) % | 20(S)-PPD AUClast/D (ABCG2 rs3114018 CA): 0.80 (0.73) | 20(S)-PPD Cmax/D (ABCG2 rs3114018 CA): 0.03 (0.03) | Ratio 20(S)-PPD/CK AUClast/D (ABCG2 rs3114018 CA): 3.46 (4.62) % | Ratio 20(S)-PPD/CK Cmax/D (ABCG2 rs3114018 CA): 1.17 (1.94) % | 20(S)-PPD AUClast/D (ABCG2 rs6857600 CC): 0.89 (0.83) | 20(S)-PPD Cmax/D (ABCG2 rs6857600 CC): 0.03 (0.03) | Ratio 20(S)-PPD/CK AUClast/D (ABCG2 rs6857600 CC): 4.61 (6.81) % | Ratio 20(S)-PPD/CK Cmax/D (ABCG2 rs6857600 CC): 1.26 (1.91) % | 20(S)-PPD AUClast/D (ABCG2 rs6857600 TC): 0.65 (0.64) | 20(S)-PPD Cmax/D (ABCG2 rs6857600 TC): 0.02 (0.02) | Ratio 20(S)-PPD/CK AUClast/D (ABCG2 rs6857600 TC): 2.91 (3.24) % | Ratio 20(S)-PPD/CK Cmax/D (ABCG2 rs6857600 TC): 0.75 (0.80) % | 20(S)-PPD AUClast/D (ABCG2 rs6857600 TT): 0.48 (0.53) | 20(S)-PPD Cmax/D (ABCG2 rs6857600 TT): 0.02 (0.02) | Ratio 20(S)-PPD/CK AUClast/D (ABCG2 rs6857600 TT): 4.27 (5.76) % | Ratio 20(S)-PPD/CK Cmax/D (ABCG2 rs6857600 TT): 0.95 (1.30) % | 20(S)-PPD AUClast/D (ABCG2 rs12505410 GG): 0.92 (0.62) | 20(S)-PPD Cmax/D (ABCG2 rs12505410 GG): 0.03 (0.02) | Ratio 20(S)-PPD/CK AUClast/D (ABCG2 rs12505410 GG): 3.61 (2.83) % | Ratio 20(S)-PPD/CK Cmax/D (ABCG2 rs12505410 GG): 0.90 (0.55) % | 20(S)-PPD AUClast/D (ABCG2 rs12505410 GT): 1.00 (0.74) | Ratio 20(S)-PPD/CK AUClast/D (ABCG2 rs12505410 GT): 4.63 (5.21) % | Ratio 20(S)-PPD/CK Cmax/D (ABCG2 rs12505410 GT): 1.36 (2.02) % | 20(S)-PPD AUClast/D (ABCG2 rs12505410 TT): 0.63 (0.82) | 20(S)-PPD Cmax/D (ABCG2 rs12505410 TT): 0.02 (0.03) | Ratio 20(S)-PPD/CK AUClast/D (ABCG2 rs12505410 TT): 4.03 (7.68) % | Ratio 20(S)-PPD/CK Cmax/D (ABCG2 rs12505410 TT): 0.97 (1.54) % | 20(S)-PPD AUClast/D (ABCG2 rs17731799 GG): 0.91 (0.71) | 20(S)-PPD Cmax/D (ABCG2 rs17731799 GG): 0.03 (0.02) | Ratio 20(S)-PPD/CK AUClast/D (ABCG2 rs17731799 GG): 4.78 (4.26) % | Ratio 20(S)-PPD/CK Cmax/D (ABCG2 rs17731799 GG): 0.96 (0.87) % | 20(S)-PPD AUClast/D (ABCG2 rs17731799 GT): 0.82 (0.77) | 20(S)-PPD Cmax/D (ABCG2 rs17731799 GT): 0.03 (0.03) | Ratio 20(S)-PPD/CK AUClast/D (ABCG2 rs17731799 GT): 3.65 (5.14) % | Ratio 20(S)-PPD/CK Cmax/D (ABCG2 rs17731799 GT): 1.28 (2.16) % | 20(S)-PPD AUClast/D (ABCG2 rs17731799 TT): 0.80 (0.85) | 20(S)-PPD Cmax/D (ABCG2 rs17731799 TT): 0.03 (0.03) | Ratio 20(S)-PPD/CK AUClast/D (ABCG2 rs17731799 TT): 4.76 (7.86) % | Ratio 20(S)-PPD/CK Cmax/D (ABCG2 rs17731799 TT): 1.08 (1.53) % | 20(S)-PPD AUClast/D (CFTR rs213950 AG): 0.91 (0.99) | 20(S)-PPD Cmax/D (CFTR rs213950 AG): 0.03 (0.04) | Ratio 20(S)-PPD/CK AUClast/D (CFTR rs213950 AG): 4.96 (7.34) % | Ratio 20(S)-PPD/CK Cmax/D (CFTR rs213950 AG): 1.45 (2.26) % | 20(S)-PPD AUClast/D (CFTR rs213950 GG): 0.64 (0.54) | 20(S)-PPD Cmax/D (CFTR rs213950 GG): 0.02 (0.02) | Ratio 20(S)-PPD/CK AUClast/D (CFTR rs213950 GG): 2.67 (3.18) % | Ratio 20(S)-PPD/CK Cmax/D (CFTR rs213950 GG): 0.64 (0.66) % | 20(S)-PPD AUClast/D (CFTR rs213968 CC): 0.64 (0.55) | 20(S)-PPD Cmax/D (CFTR rs213968 CC): 0.02 (0.02) | Ratio 20(S)-PPD/CK AUClast/D (CFTR rs213968 CC): 2.81 (3.33) % | Ratio 20(S)-PPD/CK Cmax/D (CFTR rs213968 CC): 0.65 (0.69) % | 20(S)-PPD AUClast/D (CFTR rs213968 CT): 0.90 (0.98) | 20(S)-PPD Cmax/D (CFTR rs213968 CT): 0.03 (0.04) | Ratio 20(S)-PPD/CK AUClast/D (CFTR rs213968 CT): 4.70 (7.26) % | Ratio 20(S)-PPD/CK Cmax/D (CFTR rs213968 CT): 1.40 (2.23) % | 20(S)-PPD AUClast/D (CFTR rs213968 TT): 0.97 (0.49) | 20(S)-PPD Cmax/D (CFTR rs213968 TT): 0.04 (0.02) | Ratio 20(S)-PPD/CK AUClast/D (CFTR rs213968 TT): 5.87 (7.37) % | Ratio 20(S)-PPD/CK Cmax/D (CFTR rs213968 TT): 1.40 (1.51) % | 20(S)-PPD AUClast/D (CFTR rs213976 GG): 1.12 (0.43) | 20(S)-PPD Cmax/D (CFTR rs213976 GG): 0.04 (0.02) | Ratio 20(S)-PPD/CK AUClast/D (CFTR rs213976 GG): 7.39 (8.42) % | Ratio 20(S)-PPD/CK Cmax/D (CFTR rs213976 GG): 1.68 (1.73) % | 20(S)-PPD AUClast/D (CFTR rs213976 GT): 0.83 (0.78) | 20(S)-PPD Cmax/D (CFTR rs213976 GT): 0.03 (0.03) | Ratio 20(S)-PPD/CK AUClast/D (CFTR rs213976 GT): 4.01 (4.96) % | Ratio 20(S)-PPD/CK Cmax/D (CFTR rs213976 GT): 1.32 (2.08) % | 20(S)-PPD AUClast/D (CFTR rs213976 TT): 0.74 (0.87) | 20(S)-PPD Cmax/D (CFTR rs213976 TT): 0.02 (0.03) | Ratio 20(S)-PPD/CK AUClast/D (CFTR rs213976 TT): 3.63 (6.72) % | Ratio 20(S)-PPD/CK Cmax/D (CFTR rs213976 TT): 0.81 (1.29) % | 20(S)-PPD AUClast/D (CFTR rs1042077 GG): 0.97 (0.49) | 20(S)-PPD Cmax/D (CFTR rs1042077 GG): 0.04 (0.02) | Ratio 20(S)-PPD/CK AUClast/D (CFTR rs1042077 GG): 5.87 (7.37) % | Ratio 20(S)-PPD/CK Cmax/D (CFTR rs1042077 GG): 1.40 (1.51) % | 20(S)-PPD AUClast/D (CFTR rs1042077 GT): 0.92 (0.99) | 20(S)-PPD Cmax/D (CFTR rs1042077 GT): 0.03 (0.04) | Ratio 20(S)-PPD/CK AUClast/D (CFTR rs1042077 GT): 4.85 (7.37) % | Ratio 20(S)-PPD/CK Cmax/D (CFTR rs1042077 GT): 1.44 (2.26) % | 20(S)-PPD AUClast/D (CFTR rs1042077 TT): 0.68 (0.55) | 20(S)-PPD Cmax/D (CFTR rs1042077 TT): 0.02 (0.02) | Ratio 20(S)-PPD/CK AUClast/D (CFTR rs1042077 TT): 2.95 (3.37) % | Ratio 20(S)-PPD/CK Cmax/D (CFTR rs1042077 TT): 0.68 (0.70) % | 20(S)-PPD AUClast/D (CFTR rs2106155 AA): 1.09 (0.41) | 20(S)-PPD Cmax/D (CFTR rs2106155 AA): 0.04 (0.02) | Ratio 20(S)-PPD/CK AUClast/D (CFTR rs2106155 AA): 7.22 (7.81) % | Ratio 20(S)-PPD/CK Cmax/D (CFTR rs2106155 AA): 1.67 (1.60) % | 20(S)-PPD AUClast/D (CFTR rs2106155 CA): 0.88 (0.82) | 20(S)-PPD Cmax/D (CFTR rs2106155 CA): 0.04 (0.03) | Ratio 20(S)-PPD/CK AUClast/D (CFTR rs2106155 CA): 4.03 (5.36) % | Ratio 20(S)-PPD/CK Cmax/D (CFTR rs2106155 CA): 1.39 (2.26) %
